From ChEMBL document CHEMBL3797037, “Kinetically Selective Inhibitors of Human Carbonic Anhydrase Isozymes I, II, VII, IX, XII, and XIII” (J Med Chem, 2016)
Calls of active or inactive are those of the source. No cut-off for these calls is given here.

What was measured:
[1] = target: T1, Carbonic anhydrase 12 (Homo sapiens, UniProt O43570); experiment: Binding affinity to human recombinant CA12 catalytic domain after 30 secs by surface plasmon resonance assay
[2] = target: T2, Carbonic anhydrase 9 (Homo sapiens, UniProt Q16790); experiment: Binding affinity to human recombinant CA9 catalytic domain assessed as dissociation constant calculated from kinetic parameters at pH 7 by surface plasmon resonance assay
In short: (§1)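 pH-dependence SPR on CA IX or CA XII catalytic domain surfaces, using a denatured-protein reference. Buffers were 50 mM sodium phosphate, 150 mM NaCl, 0.05 % Tween-20 and 2 % DMSO at pH 6.0, 7.0 or 8.0. Ligands ran as 2-fold series (62.5–2000 or 31.3–1000 nM) with 60 s injection and 90–360 s dissociation. Triplicates used a new surface each time. KD = kd/ka from the kinetic fit.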

[3] = target: T2, Carbonic anhydrase 9; experiment: Binding affinity to human recombinant CA9 catalytic domain assessed as association rate constant at pH 7 by surface plasmon resonance assay; in short: as §1
[4] = target: T2, Carbonic anhydrase 9; experiment: Binding affinity to human recombinant CA9 catalytic domain by fluorescence-based thermal shift assay
[5] = target: T2, Carbonic anhydrase 9; experiment: Binding affinity to human recombinant CA9 catalytic domain assessed as dissociation rate constant at pH 7 by surface plasmon resonance assay; in short: as §1
[6] = target: T2, Carbonic anhydrase 9; experiment: Binding affinity to human recombinant CA9 catalytic domain assessed as dissociation rate constant at pH 6 by surface plasmon resonance assay; in short: as §1
[7] = target: T3, Carbonic anhydrase 13 (Homo sapiens, UniProt Q8N1Q1); experiment: Slow rate dissociation at human recombinant CA13 after 30 sec by surface plasmon resonance assay
In short: (§2)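 SPR kinetics at 25 °C on amine-coupled isozyme surfaces, with immobilization protein level and acetate coupling pH set per isozyme. Running buffer PBST, pH 7.4, with 2 % DMSO. Ligands run as 2-fold series from 15.6 to 2000 nM at 30 or 90 µL/min, with 30 s association and 180 s dissociation.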
Target sequence in this assay (Q8N1Q1 whole entry, looked up): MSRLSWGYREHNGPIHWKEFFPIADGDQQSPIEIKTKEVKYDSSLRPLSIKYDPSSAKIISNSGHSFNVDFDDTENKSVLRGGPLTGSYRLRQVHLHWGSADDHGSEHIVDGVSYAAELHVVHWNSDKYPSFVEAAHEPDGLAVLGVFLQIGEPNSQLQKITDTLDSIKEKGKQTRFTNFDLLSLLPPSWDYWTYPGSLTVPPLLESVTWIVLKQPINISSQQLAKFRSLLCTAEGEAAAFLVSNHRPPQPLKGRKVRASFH

[8] = target: T1, Carbonic anhydrase 12; experiment: Binding affinity to human recombinant CA12 catalytic domain assessed as dissociation constant calculated from saturation signal at pH 8 by surface plasmon resonance assay
[9] = target: T4, Carbonic anhydrase 7 (Homo sapiens, UniProt P43166); experiment: Binding affinity to human recombinant CA7 assessed as dissociation rate constant after 30 secs by surface plasmon resonance assay
[10] = target: T2, Carbonic anhydrase 9; experiment: Binding affinity to human recombinant CA9 catalytic domain assessed as association rate constant at pH 6 by surface plasmon resonance assay; in short: as §1
[11] = target: T1, Carbonic anhydrase 12; experiment: Binding affinity to human recombinant CA12 catalytic domain assessed as dissociation constant calculated from saturation signal at pH 6 by surface plasmon resonance assay
[12] = target: T4, Carbonic anhydrase 7; experiment: Binding affinity to human recombinant CA7 by fluorescence-based thermal shift assay
[13] = target: T2, Carbonic anhydrase 9; experiment: Binding affinity to human recombinant CA9 catalytic domain assessed as association rate constant after 30 secs by surface plasmon resonance assay; in short: as §2
[14] = target: T2, Carbonic anhydrase 9; experiment: Binding affinity to human recombinant CA9 catalytic domain assessed as dissociation constant calculated from kinetic parameters at pH 8 by surface plasmon resonance assay; in short: as §1
[15] = target: Carbonic anhydrase 2 (Homo sapiens, UniProt P00918); experiment: Binding affinity to human recombinant CA2 expressed in Escherichia coli by fluorescence-based thermal shift assay
[16] = target: T1, Carbonic anhydrase 12; experiment: Binding affinity to human recombinant CA12 catalytic domain by fluorescence-based thermal shift assay
[17] = target: T2, Carbonic anhydrase 9; experiment: Binding affinity to human recombinant CA9 catalytic domain assessed as dissociation constant calculated from kinetic parameters at pH 6 by surface plasmon resonance assay; in short: as §1
[18] = target: T4, Carbonic anhydrase 7; experiment: Binding affinity to human recombinant CA7 after 30 secs by surface plasmon resonance assay
[19] = target: Carbonic anhydrase 1 (Homo sapiens, UniProt P00915); experiment: Binding affinity to human recombinant CA1 expressed in Escherichia coli by fluorescence-based thermal shift assay
[20] = target: T2, Carbonic anhydrase 9; experiment: Binding affinity to human recombinant CA9 catalytic domain assessed as dissociation rate constant at pH 8 by surface plasmon resonance assay; in short: as §1
[21] = target: T2, Carbonic anhydrase 9; experiment: Binding affinity to human recombinant CA9 catalytic domain after 30 secs by surface plasmon resonance assay
In short: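 SPR kinetics at 25 °C on amine-coupled isozyme surfaces, with immobilization protein level and acetate coupling pH set per isozyme. Running buffer PBST, pH 7.4, with 2 % DMSO.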

[22] = target: T3, Carbonic anhydrase 13; experiment: Binding affinity to human recombinant CA13 by fluorescence-based thermal shift assay
Target sequence in this assay (Q8N1Q1 whole entry): as the sequence (Q8N1Q1 whole entry, looked up) above

[23] = target: T2, Carbonic anhydrase 9; experiment: Binding affinity to human recombinant CA9 catalytic domain assessed as association rate constant at pH 8 by surface plasmon resonance assay; in short: as §1
[24] = target: T1, Carbonic anhydrase 12; experiment: Binding affinity to human recombinant CA12 catalytic domain assessed as dissociation constant calculated from saturation signal at pH 7 by surface plasmon resonance assay

T4 sequence (P43166 whole entry, the tested form may be a part): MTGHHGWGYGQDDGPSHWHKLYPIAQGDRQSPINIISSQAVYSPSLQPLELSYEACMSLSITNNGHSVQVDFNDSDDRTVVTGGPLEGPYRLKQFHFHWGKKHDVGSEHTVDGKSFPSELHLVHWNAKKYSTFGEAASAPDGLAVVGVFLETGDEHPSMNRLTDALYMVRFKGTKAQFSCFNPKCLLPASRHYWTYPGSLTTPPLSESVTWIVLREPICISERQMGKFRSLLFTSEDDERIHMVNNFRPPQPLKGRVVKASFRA
T1 sequence (O43570 whole entry, the tested form may be a part): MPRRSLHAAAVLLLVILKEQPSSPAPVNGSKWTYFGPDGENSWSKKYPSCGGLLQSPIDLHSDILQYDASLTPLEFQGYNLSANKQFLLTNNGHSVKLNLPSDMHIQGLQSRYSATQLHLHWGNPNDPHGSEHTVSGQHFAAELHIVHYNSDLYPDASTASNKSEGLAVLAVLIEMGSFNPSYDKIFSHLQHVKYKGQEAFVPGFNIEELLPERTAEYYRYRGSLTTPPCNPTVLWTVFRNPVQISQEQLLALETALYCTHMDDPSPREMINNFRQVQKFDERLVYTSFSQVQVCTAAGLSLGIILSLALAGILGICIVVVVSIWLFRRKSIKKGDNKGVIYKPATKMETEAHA
Sequence of Carbonic anhydrase 1 (P00915 whole entry, the tested form may be a part): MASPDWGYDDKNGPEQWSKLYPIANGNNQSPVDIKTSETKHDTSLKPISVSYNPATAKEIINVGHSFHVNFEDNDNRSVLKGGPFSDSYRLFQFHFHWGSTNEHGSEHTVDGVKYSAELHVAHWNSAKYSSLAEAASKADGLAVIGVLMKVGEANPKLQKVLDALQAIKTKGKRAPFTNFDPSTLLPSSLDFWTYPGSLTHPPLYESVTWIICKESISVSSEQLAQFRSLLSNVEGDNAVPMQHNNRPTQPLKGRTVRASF

CCCSc1c(F)c(F)c(S(N)(=O)=O)c(NC2CCCCCCC2)c1F
Kd [1]: 0.4 µM
Kd [2]: 0.046 µM
K [3]: 1.6 ×10⁵ /M/s
Kd [4]: 0.00017 µM
Dissociation rate constant (koff) [5]: 7.2 ×10⁻³ /s
Dissociation rate constant (koff) [6]: 7.9 ×10⁻³ /s
Activity [7]: Active
Kd [8]: 0.39 µM
koff (dissociation rate constant) [9]: 1 ×10⁻² /s
K [10]: 5.8 ×10⁴ /M/s
Kd [11]: 2.6 µM
Kd [12]: 0.074 µM
K [13]: 2.9 ×10⁵ /M/s
Kd [14]: 0.019 µM
Kd [15]: 0.45 µM
Kd [16]: 0.1 µM
Kd [17]: 0.14 µM
Kd [18]: 0.51 µM
Kd [19]: 9.1 µM
Dissociation rate constant (koff) [20]: 6.2 ×10⁻³ /s
Kd [21]: 0.027 µM
Kd [22]: 0.033 µM
K [23]: 3.3 ×10⁵ /M/s
Kd [24]: 0.84 µM
